# Assay results of several laboratories.
# Target: Mitogen-activated protein kinase kinase kinase 5 (MAP3K5, Homo sapiens, UniProt Q99683)
# Sequence (Q99683 1-1374, as in one of the studies): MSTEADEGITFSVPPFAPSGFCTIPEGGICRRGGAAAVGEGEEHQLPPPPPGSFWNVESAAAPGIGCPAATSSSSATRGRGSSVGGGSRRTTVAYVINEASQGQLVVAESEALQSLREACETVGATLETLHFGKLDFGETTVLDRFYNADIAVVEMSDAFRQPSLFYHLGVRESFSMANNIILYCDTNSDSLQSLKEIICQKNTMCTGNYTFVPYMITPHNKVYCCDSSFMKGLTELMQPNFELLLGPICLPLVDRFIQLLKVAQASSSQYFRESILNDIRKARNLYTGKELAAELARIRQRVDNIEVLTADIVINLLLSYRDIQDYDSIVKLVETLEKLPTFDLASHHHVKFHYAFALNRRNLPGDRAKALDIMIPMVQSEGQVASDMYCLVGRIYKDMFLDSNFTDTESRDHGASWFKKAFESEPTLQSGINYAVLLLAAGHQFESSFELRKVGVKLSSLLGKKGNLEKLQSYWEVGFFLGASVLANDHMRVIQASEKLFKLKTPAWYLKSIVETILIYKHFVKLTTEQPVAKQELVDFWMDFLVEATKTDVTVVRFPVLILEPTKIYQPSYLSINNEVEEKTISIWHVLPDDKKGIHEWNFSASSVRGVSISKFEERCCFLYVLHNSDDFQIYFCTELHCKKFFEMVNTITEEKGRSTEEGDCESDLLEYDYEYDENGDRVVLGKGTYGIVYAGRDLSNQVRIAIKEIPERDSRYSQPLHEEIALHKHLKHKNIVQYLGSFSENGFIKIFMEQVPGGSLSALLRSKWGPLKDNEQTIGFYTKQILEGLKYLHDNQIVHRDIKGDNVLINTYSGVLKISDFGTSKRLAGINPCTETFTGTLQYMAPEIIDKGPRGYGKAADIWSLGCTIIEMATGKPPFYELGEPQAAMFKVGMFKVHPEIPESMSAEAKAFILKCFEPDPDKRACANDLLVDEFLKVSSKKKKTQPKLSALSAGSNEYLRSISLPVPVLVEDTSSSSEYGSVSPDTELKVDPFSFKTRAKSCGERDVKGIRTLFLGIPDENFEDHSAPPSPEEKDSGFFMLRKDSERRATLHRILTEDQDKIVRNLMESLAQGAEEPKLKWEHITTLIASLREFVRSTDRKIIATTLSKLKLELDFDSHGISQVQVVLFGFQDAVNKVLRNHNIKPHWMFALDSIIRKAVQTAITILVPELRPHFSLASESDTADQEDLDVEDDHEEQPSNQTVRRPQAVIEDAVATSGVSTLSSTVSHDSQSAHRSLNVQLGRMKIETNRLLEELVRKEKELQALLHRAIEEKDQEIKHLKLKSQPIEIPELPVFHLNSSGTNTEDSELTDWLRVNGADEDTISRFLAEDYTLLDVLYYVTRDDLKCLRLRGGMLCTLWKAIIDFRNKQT
Structure (SMILES),read-out,mode,method,cells,tested at,endpoint,result
Cn1c(=O)n(-c2ccc(C(C)(C)C#N)cc2)c2c3cc(-c4cnc5ccccc5c4)ccc3ncc21,enzyme activity,inhibitor,,,10 µM,remaining activity,106%
O=C(Nc1cnn(-c2csc(C(=O)NC3COC3)c2)c1)Nc1c(F)cccc1Cl,enzyme activity,inhibitor,,,5 µM,remaining activity,91.1%
Cn1c2c(Cl)c(Cl)ccc2c2cc[nH]c(=O)c21,thermal stability,,DSF,,10 µM,ΔTm,2.1 °C
CC(C)CC(=O)N1CCc2nc(-c3ccc(Br)cc3)nc(N(C)Cc3ccccc3)c2C1,cell-free assay,,competition with immobilised ligand,,0.1 µM,remaining binding,91%
Cc1ccc(C(=O)Nc2ccc(CN3CCN(C)CC3)c(C(F)(F)F)c2)cc1C#Cc1cnc2cccnn12,enzyme activity,inhibitor,,,23.5 nM,remaining activity,100%
NS(=O)(=O)c1cc(NC(=O)Cc2ccccc2)ccc1Oc1cccc(Cl)c1,cell-free assay,,competition with immobilised ligand,,1 µM,remaining binding,100%
CC(C)(O)[C@H]1CC[C@H](Nc2ccc3ncc(-c4cccc(C(F)(F)F)c4)n3n2)CC1,enzyme activity,inhibitor,,,1 µM,remaining activity,96.7%
Cc1ccc(Nc2nccc(N(C)c3ccc4c(C)n(C)nc4c3)n2)cc1S(N)(=O)=O,enzyme activity,inhibitor,,,0.3 µM,inhibition,6%
Cn1c2c(c3ccc(Cl)c(Cl)c31)C(C#N)C(C)(C)NC2=O (stereo not shown),thermal stability,,DSF,,10 µM,ΔTm,2.6 °C
Cn1nc(C(F)(F)F)cc1-c1cnc(N2CCc3cc(S(=O)(=O)Nc4c(F)cc(Cl)cc4F)cc(N4CCCC4=O)c32)nc1,cell-free assay,,competition with immobilised ligand,,1 µM,remaining binding,100%
CNC(=O)c1cc(Oc2ccc(NC(=O)Nc3ccc(Cl)c(C(F)(F)F)c3)cc2)ccn1,enzyme activity,inhibitor,,,0.3 µM,inhibition,0%
O=C1Nc2ccc(Cl)cc2C1=Cc1cc(Cl)c(O)c(Cl)c1,cell-free assay,,,,0.5 µM,remaining signal,106%
Cc1cnc(NC2CCOCC2)nc1-n1cnc(C(=O)NC(CN)c2cc(F)cc(Cl)c2)c1 (stereo not shown),enzyme activity,inhibitor,radiometric,,1 µM,remaining activity,105%
CCCS(=O)(=O)Nc1ccc(F)c(C(=O)c2c[nH]c3ncc(-c4ccc(Cl)cc4)cc23)c1F,enzyme activity,inhibitor,,,1 µM,inhibition,< 10%
Cn1c2c(c3ccc(Cl)c(Cl)c31)C(C#N)C1(CCN(C(=O)OC(C)(C)C)CC1)NC2=O (racemic),thermal stability,,DSF,,10 µM,ΔTm,0 °C
CCCCNc1ncc2c(-c3ccc(F)cc3)nn(C[C@H]3CC[C@H](N)CC3)c2n1,target engagement in cells,inhibitor,chemoproteomics,,20 mM,inhibition,-10.7%
Cn1c2c(c3ccc(Cl)c(Cl)c31)C(C#N)C1(CCNCC1)NC2=O (racemic),thermal stability,,DSF,,10 µM,ΔTm,0.1 °C
CN(C(=O)c1ccccc1)c1cc(N(C)c2ccc3c(c2)CCc2ccc(C(=O)NCCN4CCOCC4)cc2C3=O)ccc1F,cell-free assay,,competition with immobilised ligand,,1 µM,remaining binding,100%
Nc1ncnc2occ(-c3ccc(NC(=O)Nc4cc(C(F)(F)F)ccc4F)cc3)c12,cell-free assay,inhibitor,,,20 µM,remaining signal,7.8%
CCOc1cc(-c2nncn2C)ccc1Nc1ncc2cc(C)nc(NCC(C)(C)C)c2n1,cell-free assay,,TR-FRET,,1 µM,inhibition,≤ 15%
CCN1CCN(Cc2ccc(NC(=O)c3ccc(C)c(Oc4ccnc5[nH]ccc45)c3)cc2C(F)(F)F)CC1,target engagement in cells,inhibitor,chemoproteomics,A-375,0.5 µM,inhibition,-10.5%
CNCc1ccc(-c2cc(-c3nc(-c4ccc(S(=O)(=O)C(C)C)cc4)cnc3N)on2)cc1,enzyme activity,inhibitor,,,2 µM,inhibition,0%
FC(F)(F)Oc1cccc(-c2cnc3ccc(-c4ccncc4)nn23)c1,enzyme activity,inhibitor,radiometric,,5 µM,activity vs control,104%
CC(C)(C)c1nc(-c2cccc(NS(=O)(=O)c3c(F)cccc3F)c2F)c(-c2ccnc(N)n2)s1,enzyme activity,inhibitor,radiometric,,1 µM,remaining activity,98%
Cc1sc(C(=O)NC2COC2)cc1-n1cc(NC(=O)Nc2c(F)cccc2Cl)cn1,enzyme activity,inhibitor,,,10 µM,remaining activity,94%
Cn1nc(C(=O)NCc2ccc(C(=O)O)cc2)cc1-c1ccc2[nH]ccc2c1,cell-free assay,,competition with immobilised ligand,,0.1 µM,remaining binding,86%
CCN(CC)CCNC(=O)c1c(C)[nH]c(/C=C2\C(=O)Nc3ccc(F)cc32)c1C,enzyme activity,inhibitor,,,0.3 µM,inhibition,4%
Oc1cccc(-c2nc(N3CCOCC3)c3oc4ncccc4c3n2)c1,enzyme activity,inhibitor,,,10 µM,remaining activity,101%
C[S+]([O-])c1ccc(-c2nc(-c3ccncc3)c(-c3ccc(F)cc3)[nH]2)cc1 (stereo not shown),cell-free assay,,,,0.5 µM,remaining signal,107%
CCN1CCN(Cc2ccc(NC(=O)c3ccc(C)c(/C=C/c4cnc5[nH]ccc5c4OC)c3)cc2C(F)(F)F)CC1,target engagement in cells,inhibitor,chemoproteomics,A-375,5 µM,inhibition,-35.5%
CC1=C(C#N)[C@@H](c2ccc3[nH]nc(C)c3c2)C(C#N)=C(c2ccc(Cl)cc2)N1,cell-free assay,,competition with immobilised ligand,,1 µM,remaining binding,100%
CCCOc1ccc(OC)c(F)c1C(=O)c1ccc(C(=O)N[C@@H]2CNC[C@H]2NC(=O)c2ccc3[nH]ncc3c2)cc1,enzyme activity,inhibitor,,,10 µM,remaining activity,83%
CCC1(CC)NC(=O)c2c(c3ccc(Cl)c(Cl)c3n2C)C1C#N (stereo not shown),thermal stability,,DSF,,10 µM,ΔTm,0.7 °C
Cc1noc([C@H]2C[C@@H](c3ccc(C(F)(F)F)cc3)CN(C(=O)N3CCS(=O)(=O)C3)C2)n1,cell-free assay,,competition with immobilised ligand,,1 µM,remaining binding,100%
COc1cc(Nc2cnc(C#N)c(O[C@H](C)CN(C)C)n2)ncc1-c1cnn(C)c1,enzyme activity,inhibitor,radiometric,,1 µM,remaining activity,95%
CNCc1ccccc1-c1csc([C@@H](C)Nc2nc(C)nc3cc(OC)c(OC)cc23)c1,cell-free assay,,competition with immobilised ligand,,1 µM,remaining binding,91%
c1ccc(CNc2nc(N3CCOc4ccccc43)nc3c2CCCC3)cc1,target engagement in cells,inhibitor,chemoproteomics,,20 mM,inhibition,-10.3%
